Two molecules from PMC3991427 (Angewandte Chemie (International ed. in English), 2014) can be followed below.

SMILES strings stand for the structures.

The assay concerns MCF-7 breast cancer cells. The assay is classed as cell-based. The note with it: broad compound screen at 10 μM, compared with (+)-21. The procedure, abridged:
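Single-concentration screen: each test compound at 10 μM, run in parallel against MCF-7 breast cancer cells and non-tumorigenic MCF-10A breast cells. The assay is proliferation-based, and the read-out is relative cell number after treatment, expressed as a percentage. Selectivity is judged by comparing the MCF-7 response with the MCF-10A response.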

On to `c1ccsc1` [compound 28, thiophene], for which the “inhibition of cell proliferation / cell growth (in words)” value was “did not inhibit cell growth”.
For `c1ccc2sccc2c1` [compound 29, benzothiophene], the “inhibition of cell proliferation / cell growth (in words)” value was “did not inhibit cell growth”.
